Data from ChEMBL document CHEMBL1144374, “Design, synthesis and biological evaluation of novel, simplified analogues of laulimalide: modification of the side chain” (Bioorg Med Chem Lett, 2005).

Assays:
Format in all cases: cell-based
[1] = Inhibitory concentration measured in term of cytotoxicity against human A2780/AD10 cells; settings: A2780 ADR
In short: (§1)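 Human ovarian carcinoma A2780 cells and the drug-resistant A2780/AD10 subline were exposed to compounds for three days. Growth was read by MTT cell proliferation assay. IC50 values are means ± standard error of at least four independent experiments. Compounds were scored not active when there was no activity below 50 µM.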

[2] = Inhibitory concentration of compound required for exhibiting cytotoxic effect on human A2780 cells; in short: as §1
[3] = Inhibitory concentration of compound required for exhibiting cytotoxic effect on human A2780 cells; na = not active below 50 uM; in short: as §1
[4] = Inhibitory concentration measured in term of cytotoxicity against human A2780/AD10 cells; na = not active below 50 uM; settings: a2780 adr; in short: as §1
[5] = Inhibitory concentration of compound required for exhibiting cytotoxic effect on human A2780 cells; no. of experiment=4
In short: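 Human ovarian carcinoma A2780 cells exposed to drugs for three days. Growth was read by MTT (3-(4,5-dimethylthiazol-2-yl)-2,5-diphenyltetrazolium bromide) cell proliferation assay and IC50 determined. Values are means ± standard error of at least four independent experiments.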

| SMILES | IC50 [1] | IC50 [2] | IC50 [3] | IC50 [4] | IC50 [5] |
| --- | --- | --- | --- | --- | --- |
| C=C1CCC[C@@H]2CC=C[C@@H](C/C=C\C(=O)O[C@H](CO)C[C@@H]3O[C@H]3[C@@H](O)C1)O2 | 44000 nM | 40000 nM |  |  |  |
| C=C1CCC[C@@H]2CC=C[C@@H](C/C=C\C(=O)O[C@H]([C@@H](O)/C=C/c3csc(C)n3)C[C@@H]3O[C@H]3[C@@H](O)C1)O2 |  |  | Not Active | Not Active |  |
| C=C1CCC[C@@H]2CC=C[C@@H](C/C=C\C(=O)O[C@H]([C@@H](O)/C=C/[C@@H]3CC(C)=CCO3)C[C@@H]3O[C@H]3[C@@H](O)C1)O2 | 74 nM | 50 nM |  |  |  |
| C=C1CCC[C@@H]2CC=C[C@@H](C/C=C\C(=O)O[C@H]([C@@H](O)/C=C/C3CCCCC3)C/C=C/[C@@H](O)C1)O2 |  |  | Not Active | Not Active |  |
| C=C1CCC[C@@H]2CC=C[C@@H](C/C=C\C(=O)O[C@H]([C@@H](O)/C=C/C3CCCCC3)C[C@@H]3O[C@H]3[C@@H](O)C1)O2 | 8300 nM | 9000 nM |  |  |  |
| C=C1CCC[C@@H]2CC=C[C@@H](C/C=C\C(=O)O[C@H](CO)C/C=C/[C@@H](O)C1)O2 |  |  | Not Active | Not Active |  |
| C=C1CCC[C@@H]2CC=C[C@@H](C/C=C\C(=O)O[C@H]([C@@H](O)/C=C/[C@@H]3CC(C)=CCO3)C/C=C/[C@@H](O)C1)O2 | 1100 nM | 430 nM |  |  |  |
| C=C1CCC[C@@H]2CC=C[C@@H](C/C=C\C(=O)O[C@H]([C@@H](O)/C=C/c3csc(C)n3)C/C=C/[C@@H](O)C1)O2 |  |  | Not Active | Not Active |  |
| C=C/C=C\[C@H](C)[C@H](OC(N)=O)[C@@H](C)[C@H](O)[C@@H](C)C/C(C)=C\[C@H](C)[C@@H](O)[C@@H](C)/C=C\[C@@H](O)C[C@@H]1OC(=O)[C@H](C)[C@@H](O)[C@H]1C [DISERMOLIDE] | 100 nM |  |  |  | 10 nM |
| C=C1C[C@H](C)C[C@@H]2CC=C[C@@H](C/C=C\C(=O)O[C@H]([C@@H](O)/C=C/[C@@H]3CC(C)=CCO3)C[C@@H]3O[C@H]3[C@@H](O)C1)O2 [FIJIANOLIDE B] | 7.5 nM | 3.4 nM |  |  |  |
| CC(=O)O[C@H]1C(=O)[C@@]2(C)[C@H]([C@H](OC(=O)c3ccccc3)[C@]3(O)C[C@H](OC(=O)[C@H](O)[C@@H](NC(=O)c4ccccc4)c4ccccc4)C(C)=C1C3(C)C)[C@]1(OC(C)=O)CO[C@@H]1C[C@@H]2O [PACLITAXEL] | 1500 nM |  |  |  | 1.1 nM |
